{"data": "Experimental data gathered from unrelated publications", "target": "Serine/threonine-protein kinase 4 (STK4, Homo sapiens, UniProt Q13043)", "Sequence (Q13043 1-487, as in one of the studies)": "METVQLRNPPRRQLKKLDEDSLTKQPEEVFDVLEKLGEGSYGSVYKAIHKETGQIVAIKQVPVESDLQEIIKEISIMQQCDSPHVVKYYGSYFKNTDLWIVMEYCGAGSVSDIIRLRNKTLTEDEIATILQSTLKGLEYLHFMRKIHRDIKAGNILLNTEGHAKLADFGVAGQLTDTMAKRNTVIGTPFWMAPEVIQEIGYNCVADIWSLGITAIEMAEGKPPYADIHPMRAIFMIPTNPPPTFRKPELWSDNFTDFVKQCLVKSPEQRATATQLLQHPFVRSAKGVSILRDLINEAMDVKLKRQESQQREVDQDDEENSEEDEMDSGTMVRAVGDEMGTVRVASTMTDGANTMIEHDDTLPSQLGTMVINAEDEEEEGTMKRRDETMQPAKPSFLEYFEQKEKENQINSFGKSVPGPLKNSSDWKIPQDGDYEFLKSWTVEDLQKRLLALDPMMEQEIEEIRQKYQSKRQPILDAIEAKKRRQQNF"}
{"SMILES": "Nc1ncc(-c2nc(N3CCOCC3)nc(N3CCOCC3)n2)c(C(F)F)n1", "test": "binding, competition with immobilised ligand", "conditions": "10 µM", "measurement": "remaining binding", "result": "86%"}
{"SMILES": "O=c1[nH]c2ccccc2n1C1CCN(Cc2ccc(-c3[nH]c4cc5ncnc5cc4nc3-c3ccccc3)cc2)CC1", "test": "cell-free assay", "conditions": "0.5 µM", "measurement": "remaining signal", "result": "95.2%"}
{"SMILES": "C#Cc1n[nH]c2c(-c3cn([C@@H](C)c4ccccc4)c(=O)[nH]c3=O)cc(F)cc12", "test": "enzyme activity, inhibitor", "conditions": "0.1 µM", "measurement": "inhibition", "result": "-0.9%"}
{"SMILES": "Cn1cc(-c2cc(F)cc(N3CCn4c(cc5c4CCCC5)C3=O)c2CO)cc(Nc2ccc(N3CCN(C4COC4)CC3)cn2)c1=O", "test": "enzyme activity, inhibitor", "conditions": "0.1 µM", "measurement": "inhibition", "result": "13%"}
{"SMILES": "CC(C)(C)c1cc(C=C(C#N)C#N)cc(Br)c1O", "test": "enzyme activity, inhibitor", "conditions": "0.5 µM", "measurement": "remaining activity", "result": "90.5%"}
{"SMILES": "Cc1nn(C)cc1-c1nc2c(N3CCN(Cc4ccc(Cl)cc4)CC3)c(Cl)cnc2[nH]1", "test": "binding, competition with immobilised ligand", "conditions": "1 µM", "measurement": "remaining binding", "result": "100%"}
{"SMILES": "Cn1cncc1[C@](O)(COc1ccc(C#N)cc1-c1ccc(OC(F)(F)F)cc1)c1ccc(C#N)cc1", "test": "cell-free assay, competition with immobilised ligand", "conditions": "1 µM", "measurement": "remaining binding", "result": "86%"}
{"SMILES": "COc1ncccc1-c1cnn2ccc(N3CCN(C(=O)OC(C)C)CC3)nc12", "test": "binding, competition with immobilised ligand", "conditions": "1 µM", "measurement": "remaining binding", "result": "40%"}
{"SMILES": "NC(=O)c1cccc(-c2c[nH]c3ncnc(N4CCOCC4)c23)c1", "test": "thermal stability, DSF", "conditions": "20 µM", "measurement": "ΔTm", "result": "> 8 °C"}
{"SMILES": "C#Cc1n[nH]c2c(-c3cn(C(C)c4ccccn4)c(=O)[nH]c3=O)cc(F)cc12 (stereo not drawn)", "test": "enzyme activity, inhibitor", "conditions": "1 µM", "measurement": "inhibition", "result": "3.7%"}
{"SMILES": "Clc1cccc(-c2c[nH]c3nccc(N4CCOCC4)c23)c1", "test": "thermal stability, DSF", "conditions": "20 µM", "measurement": "ΔTm", "result": "> 8 °C"}
{"SMILES": "Cn1cc(-c2cccc(N3CCc4c(sc5c4CC(C)(C)C5)C3=O)c2CO)cc(Nc2ccncn2)c1=O", "test": "enzyme activity, inhibitor", "conditions": "1 µM", "measurement": "inhibition", "result": "-4%"}
